Only some compounds are listed: those with a hit (about 5.8% of all), similar ones and a draw of the others.
T cruzi growth-1: blocks T. cruzi growth in NIH3T3 culture. inhibition, % at 8.34 µM. T. cruzi beta-gal in NIH3T3, GalScreen luminescence, 90 h. hit rate 5.9% among 77,000;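 active = mean inhibition above about 93%, with at least 55% of replicates each passing it, limit read from the data, passing the limit was not always enough; inconclusive = only one of those two conditions holds; inactive = neither condition holds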
Pf Dd2 growth: inhibitors of Plasmodium falciparum Dd2 growth; P. falciparum Dd2 growth, SYBR Green, 72 h; stronger effect = lower value; activity change, % at 10 µM; hit rate 2.3% among 94,000; in the data active = activity change below about -80%; inconclusive = no clear call, values can overlap the other calls
KDM4C inh: KDM4C (human) demethylase inhibition | hit rate 0.15% among 96,000 | inhibition, % at 12.5 µM | Q9H3R0 | GST-KDM4C 2-372, H3K9me3 peptide, LANCE TR-FRET;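 active = mean replicate inhibition above about 25%, with at least 55% of replicates also reaching it, limit read from the data, passing the limit was not always enough; inconclusive = only one of those two conditions met; inactive = neither condition met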
Target sequence (Q9H3R0 2-372 limits assumed): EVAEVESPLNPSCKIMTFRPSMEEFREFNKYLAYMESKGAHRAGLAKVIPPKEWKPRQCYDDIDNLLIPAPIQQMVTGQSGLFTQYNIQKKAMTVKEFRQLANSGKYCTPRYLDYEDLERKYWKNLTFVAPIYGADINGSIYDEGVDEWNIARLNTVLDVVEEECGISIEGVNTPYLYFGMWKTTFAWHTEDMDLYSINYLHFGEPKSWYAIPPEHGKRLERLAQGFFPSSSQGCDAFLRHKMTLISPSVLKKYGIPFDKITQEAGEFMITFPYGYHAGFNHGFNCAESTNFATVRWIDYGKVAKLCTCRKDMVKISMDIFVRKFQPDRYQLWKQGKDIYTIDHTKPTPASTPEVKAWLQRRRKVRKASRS
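reagent = H3K9me3 peptide substrate, Fe(II), 2-oxoglutarate | system = GST-tagged GASC-1 (JMJD2C) catalytic fragment, aa 2-372 | amount = enzyme final amount 10 nM | read-out = Fall in 671/618 emission ratio as inhibition | medium = HEPES buffer, pH 7.5, plus ascorbate | schedule = 30 min reaction, 60 min detection, RT | measured by = LANCE TR-FRET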
IDH1 R132H inh: inhibitors of human IDH1 R132H; hit rate 0.18% among 70,000; IDH1 R132H reductase, diaphorase/resazurin fluorescence, 60 min; AID 624101; inhibition, % at 10 µM; O75874; in the data active = inhibition above about 34%; inconclusive = no clear call, values can overlap the other calls; inactive = below about 11%;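 also: 0% = DMSO and 100% = no enzyme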
T cruzi growth-2: Trypanosoma cruzi proliferation inhibition | shares compounds with T cruzi growth-1 | inhibition, % at 8.35 µM | T. cruzi beta-gal in NIH3T3, GalScreen luminescence, 90 h | hit rate 72% among 5,600;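 active = mean replicate inhibition above about 95% and at least 55% of replicates individually reaching it, limit read from the data; inconclusive = only one of the two criteria is met; inactive = neither criterion is met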
T cruzi growth-3: blocks T. cruzi growth in NIH3T3 host cells; shares compounds with T cruzi growth-1; hit rate 21% among 5,600; T. cruzi beta-gal in NIH3T3, GalScreen luminescence, 90 h; AID 651740; inhibition, % at 2.09 µM;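 active = mean inhibition above about 95%, with at least 55% of replicates also reaching it, limit read from the data; inconclusive = meets just one of the two conditions; inactive = meets neither condition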;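 also: plate controls were neutral control median for no effect and positive control median for full effect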
NIH3T3 tox: NIH/3T3 (mouse) viability loss. cytotoxicity (signal decrease), % at 8.35 µM. hit rate 14% among 5,600. shares compounds with T cruzi growth-1. NIH/3T3 viability, CellTiter-Glo ATP luminescence, 90 h;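 active = mean signal decrease across replicates above about 35% based on untreated-well scatter, with enough replicates individually passing, limit read from the data; inconclusive = no rule stated though some were filed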;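 also: 0% = median of neutral control wells and 100% = median of positive control wells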
NIH3T3 tox 2: NIH/3T3 (mouse) viability loss. AID 651744. inhibition, % at 24.9 µM. NIH/3T3 viability, CellTiter-Glo ATP luminescence, 90 h. shares compounds with T cruzi growth-1. hit rate 56% among 5,600;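 active = mean loss of cell viability signal at or above a set limit, and enough replicates individually reaching it; inconclusive = meets only the mean limit or only the replicate share; inactive = meets neither condition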;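 also: 0% = median of neutral control wells and 100% = median of positive control wells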
* = called active by the depositor; u = inconclusive; x = no result shown.

SMILES	T cruzi growth-1	Pf Dd2 growth	KDM4C inh	IDH1 R132H inh	T cruzi growth-2	T cruzi growth-3	NIH3T3 tox	NIH3T3 tox 2
C[C@@H]1CCCCO[C@@H](CN(C)Cc2ccc(Cl)c(Cl)c2)[C@@H](C)CN([C@H](C)CO)C(=O)c2cc(NC(=O)C3CCCCC3)ccc2O1	107*	-38	0	x	107*	u	-16	0
CN(C)CC#Cc1ccc([C@@H]2[C@H](CO)N3CCCCN(C(=O)Nc4ccccc4F)C[C@@H]23)cc1	102*	-40	4	x	u	93	-8	39*
C[C@@H]1CN([C@@H](C)CO)C(=O)c2cc(NC(=O)Nc3ccc4c(c3)OCO4)ccc2O[C@@H]1CN(C)Cc1ccc(C(=O)Nc2ccccc2N)cc1	38	-70	-1	x	x	x	x	x
C[C@@H]1CCCCO[C@@H](CN(C)C(=O)C2CCCCC2)[C@H](C)CN([C@@H](C)CO)C(=O)c2cc(NC(=O)Nc3ccc(C(F)(F)F)cc3)ccc2O1	121*	-6	-1	0	97*	108*	-9	9
COc1ccccc1C#Cc1ccc([C@H]2[C@H](CO)N3CCCCN(C(=O)C4CCCC4)C[C@@H]23)cc1	107*	-38	x	x	106*	106*	43*	105*
C[C@H]1CN([C@@H](C)CO)C(=O)c2c(c3ccccc3n2C)-c2ccccc2CO[C@@H]1CN(C)S(=O)(=O)c1cccc(F)c1	102*	-88*	7	x	108*	86	-22	27*
C[C@@H]1CN([C@H](C)CO)C(=O)c2cccc(NC(=O)Nc3cccc4ccccc34)c2O[C@H]1CN(C)C(=O)Nc1ccc(F)cc1	99*	-53	0	-1	103*	60	5	21
Cc1noc(C)c1NC(=O)Nc1ccc2c(c1)CC(=O)N([C@@H](C)CO)C[C@H](C)[C@H](CN(C)CC1CC1)O2	48	19	0	0	x	x	x	x
C[C@@H]1CCCCO[C@H](CN(C)S(=O)(=O)c2ccc(Cl)cc2)[C@H](C)CN([C@H](C)CO)C(=O)c2cc(NC(=O)CCC(F)(F)F)ccc2O1	99*	-42	0	x	106*	34	14	30*
CCCN(C)C[C@@H]1Oc2cc(C#Cc3ccccc3)ccc2S(=O)(=O)N([C@@H](C)CO)C[C@@H]1C	111*	-79	-5	-1	113*	72	4	104*
CNC[C@H]1Oc2ccc(NC(=O)Cn3cnnn3)cc2C(=O)N([C@@H](C)CO)C[C@H]1C	10	-3	3	x	x	x	x	x
CC(C)C#Cc1ccc([C@H]2[C@@H](CO)N3CCCCN(S(=O)(=O)Cc4ccccc4)C[C@@H]23)cc1	109*	5	1	x	108*	65	27	12
COc1cccc(-c2ccc([C@H]3[C@H]4CN(S(=O)(=O)c5cccs5)CCCCN4[C@H]3CO)cc2)c1	75	10	-1	x	x	x	x	x
C[C@H](CO)N1C[C@H](C)[C@@H](CN(C)C)Oc2ncc(C#Cc3cccnc3)cc2C1=O	21	-1	-2	2	x	x	x	x
O=C(Nc1cccc(F)c1)N1CCCCN2[C@H](CO)[C@H](c3ccc(C#Cc4cccnc4)cc3)[C@H]2C1	96*	-54	-1	x	108*	48	22	103*
C[C@@H]1CCCCO[C@@H](CN(C)S(=O)(=O)c2ccccc2)[C@@H](C)CN([C@H](C)CO)C(=O)c2cc(N(C)C)ccc2O1	48	-58	0	-2	x	x	x	x
COc1cccc(-c2ccc3n(c2=O)C[C@@H]2[C@@H](CO)[C@H](C(=O)N(C)C)N(CC4CC4)[C@H]32)c1	104*	-2	4	x	107*	18	12	u
C[C@@H]1CN([C@H](C)CO)C(=O)Cc2cc(NC(=O)Cc3cn(C)c4ccccc34)ccc2O[C@H]1CN(C)Cc1ccc(Cl)c(Cl)c1	u	-55	-2	0	98*	86	18	43*
CC(C)C#Cc1ccc2c(c1)O[C@@H](CN(C)C(=O)c1ccccc1)[C@H](C)CN([C@H](C)CO)S2(=O)=O	99*	-76	0	0	104*	46	46*	39*
C[C@@H]1CCCCO[C@@H](CN(C)Cc2ccccc2)[C@H](C)CN([C@H](C)CO)C(=O)c2cc(NC(=O)c3ccccc3)ccc2O1	u	-64	0	x	114*	64	-7	55*
CN(C)C(=O)c1cccc(-c2ccc([C@@H]3[C@@H](CO)N4CCCCN(CCC(F)(F)F)C[C@@H]34)cc2)c1	58	-7	2	x	x	x	x	x
COCC#Cc1ccc([C@H]2[C@H]3CN(S(=O)(=O)c4ccccc4C)CCCCN3[C@H]2CO)cc1	95	-24	-2	x	x	x	x	x
O=C(C[C@@H]1C=C[C@H](NC(=O)C2CCC2)[C@H](CO)O1)NC1CCCCC1	x	x	2	-1	x	x	x	x
CCCC#Cc1ccc2c(c1)O[C@@H](CN(C)C(=O)NCCC)[C@H](C)CN([C@H](C)CO)S2(=O)=O	-75	-10	1	0	x	x	x	x
COC(=O)C[C@H]1CC[C@H](NC(=O)c2ccccc2)[C@H](CO)O1	-19	18	-1	0	x	x	x	x
SMILES	T cruzi growth-1	Pf Dd2 growth	KDM4C inh	IDH1 R132H inh	T cruzi growth-2	T cruzi growth-3	NIH3T3 tox	NIH3T3 tox 2
Cc1noc(C)c1S(=O)(=O)Nc1ccc2c(c1)C(=O)N([C@@H](C)CO)C[C@H](C)[C@@H](CN(C)Cc1ccc(C(F)(F)F)cc1)OCCCC[C@H](C)O2	103*	-8	-1	x	104*	74	-5	104*
C[C@@H]1CN([C@@H](C)CO)C(=O)c2cc(NS(=O)(=O)c3ccc(F)cc3)ccc2O[C@@H](C)CCCCO[C@H]1CN(C)S(=O)(=O)c1ccc(F)cc1	113*	-47	1	-3	107*	56	6	-1
O=C1CNC[C@@H]2[C@@H](c3ccc(C#CC4CCCCC4)cc3)[C@H](CO)N12	x	-14	1	x	x	x	x	x
C[C@H]1CN([C@@H](C)CO)C(=O)Cc2cc(NC(=O)Nc3ccc(C(F)(F)F)cc3)ccc2O[C@H]1CN(C)Cc1ccc(Oc2ccccc2)cc1	33	-3	0	-1	x	x	x	x
Cc1noc(C)c1S(=O)(=O)N(C)C[C@@H]1OCCCC[C@@H](C)Oc2ccc(NC(=O)Nc3ccc(C(F)(F)F)cc3)cc2C(=O)N([C@H](C)CO)C[C@@H]1C	91	-44	0	x	x	x	x	x
C[C@@H]1CN([C@@H](C)CO)C(=O)CCCn2cc(nn2)CO[C@H]1CN(C)Cc1cccc(C(=O)O)c1	-24	13	-1	x	x	x	x	x
C[C@@H]1CN([C@H](C)CO)C(=O)c2cccc(NC(=O)Nc3ccc4c(c3)OCO4)c2O[C@@H]1CN(C)Cc1ccc(C(=O)O)cc1	-7	1	2	x	x	x	x	x
COCC(=O)N1CCCCN2[C@H](C1)[C@H](c1ccc(C#Cc3ccccc3)cc1)[C@@H]2CO	43	0	0	x	x	x	x	x
COCC(=O)N1CCCCN2[C@H](C1)[C@H](c1ccc(C#Cc3ccc(OC)cc3)cc1)[C@@H]2CO	105*	-33	-1	x	95*	36	20	89*

Screening results from PubChem BioAssay.
